This note sets out measurements from ChEMBL document CHEMBL4513216, “Probing the Open Global Health Chemical Diversity Library for Multistage-Active Starting Points for Next-Generation Antimalarials” (ACS Infect Dis, 2020).

The nature of the series: Toxicity liver stage against HepG2, at 10uM. Format: cell-based. On the set-up: test concentration 10 uM, cell line HepG2-A16-CD81EGFP. The following applies: human, HepG2-A16-CD81EGFP cells; read-out: INHIBITION
The gist of the method:
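Uninfected HepG2-A16-CD81EGFP cells, 3 × 10^3 per well, 1536-well, plated on prespotted compound at 10 μM final, parasite-free screening media added to match infected plates; puromycin 10 μM positive, DMSO 0.5% negative; run in parallel with 48 h PbLuc assay at 37 °C, 5% CO2; viability by CellTiter-Glo luminescence, normalized to controls.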
`O=C(NC[C@H]1Cn2c(-c3ccccc3)cnc2CO1)C1CCOCC1`: the cytotoxicity at 10 µM was -0.869%.

As for `F[C@@H]1CN(C2CCC2)C[C@@H]1OCc1nc2ncccc2[nH]1`, the cytotoxicity at 10 µM was -6.66%.

Consider `CCCC1CN(CCOc2ccccc2)C(=O)c2cccnc2O1` (stereo not given), for which the cytotoxicity at 10 µM is -6.77%.

For `COc1ccc(C(=O)N2CC[C@@]3(O)CCCC[C@H]3C2)cc1OC`, the cytotoxicity at 10 µM is -43.4%.

As to `CC(C)c1sc(Cl)nc1C(=O)N1CCN(c2ccccn2)CC1`, the cytotoxicity at 10 µM is -43.8%.

For the compound `CCc1ccc(CN2CCC3(CCCN(C(=O)N(C)C)C3)C2)o1` (stereo not given), the cytotoxicity at 10 µM was determined as 7.07%.

For the compound `Cc1noc([C@]23COC[C@H]2CN(S(=O)(=O)N(C)C)C3)n1`, the cytotoxicity at 10 µM worked out at 10.9%.

For `Nc1nnc(CCCn2nnc(-c3ccccc3F)n2)s1`, the cytotoxicity at 10 µM was -1.67%.

`CNC(=O)CCc1cccc(C2CCCN(c3cc(C)ncn3)C2)n1` (stereo not given): the cytotoxicity at 10 µM turned out to be 1.58%.

Take `CN1CCN([C@@H]2CN(C(=O)c3cc4cccc(F)c4[nH]3)C[C@H]2O)CC1`: the cytotoxicity at 10 µM was -6.81%.

For `CCn1nccc1CN(C)C(=O)Cn1nc(C)c(C)c1C`, the cytotoxicity at 10 µM is 0.66%.

Take `Cn1nc(C2CNCCO2)cc1CCOc1ccc(C(F)(F)F)cc1` (stereo not given): the cytotoxicity at 10 µM is -7.54%.

Regarding `CC1Cc2ccccc2N1C(=O)Cn1nc(-c2cccs2)ccc1=O` (stereo not given), the cytotoxicity at 10 µM was -9.08%.

Take `Cc1cc2c(=O)n3c(nc2s1)CCN(C(=O)c1nn(C)cc1Cl)CC3`: the cytotoxicity at 10 µM came out at 16.6%.

For `CNC(=O)CN1CCC2(CC1)C[C@@H](O)[C@H](c1ccccc1)NC2=O`, the cytotoxicity at 10 µM was -32.2%.

Turning to `CCCc1ncc(CNC2(c3ccc(Cl)cc3)CC2)cn1`, the cytotoxicity at 10 µM was -31.6%.

As for `Cc1nc(Nc2ncccn2)cc(C2CCN(CC(C)C)C2)n1` (stereo not given), the cytotoxicity at 10 µM is -16.1%.

As to `Cc1cccnc1C(=O)N1CCC(Cc2cnc3[nH]ccc3c2)CC1`, the cytotoxicity at 10 µM came out at 1.85%.

As for `CC1CC(NS(=O)(=O)c2ccc(C(F)(F)F)nc2)C1` (stereo not given), the cytotoxicity at 10 µM was determined as 23.1%.

Take `CN(C)C(CNC(=O)OCC(F)(F)F)c1ccsc1` (stereo not given): the cytotoxicity at 10 µM is -44.4%.

Turning to `CCN(Cc1cccs1)S(=O)(=O)N(C)C(C)C`, the cytotoxicity at 10 µM is -49%.

For the compound `COc1ccc(Oc2ncccc2NC(=O)N2CCOC(C)C2)cc1` (stereo not given), the cytotoxicity at 10 µM was determined as 2.65%.

Consider `Cc1ccc(NC(=O)c2nc(N3CCCCC3)ncc2Cl)cc1I`, for which the cytotoxicity at 10 µM is -0.906%.

For `CCN1CCN(c2ccc(F)cc2C(C)NCc2ccccn2)CC1` (stereo not given), the cytotoxicity at 10 µM was 7.96%.

Regarding `Cn1ccnc1CC1CCCN(C(=O)NCCOc2cccnc2)C1` (stereo not given), the cytotoxicity at 10 µM is -5.19%.

For `CN1CCCN(S(C)(=O)=O)c2cc(F)ccc21`, the cytotoxicity at 10 µM was -2.24%.

Regarding `Oc1ccc(N2CCN(Cc3ccc(F)cc3Br)CC2)cc1`, the cytotoxicity at 10 µM is -13.2%.

In the case of `Cc1noc(NS(=O)(=O)c2ccc(Cl)s2)c1C`, the cytotoxicity at 10 µM was 5.3%.

In the case of `O=C1CCc2cc(S(=O)(=O)NC(=O)c3ccc4c(c3)CCO4)ccc2N1`, the cytotoxicity at 10 µM was -17.7%.

As for `CN(C)S(=O)(=O)c1ccc(CNC(=O)C2CC2)cc1`, the cytotoxicity at 10 µM worked out at 7.04%.

Regarding `COCCN(CCOC)C(=O)c1ccc(Cn2nc(C)cc2C)cc1`, the cytotoxicity at 10 µM was -5.15%.

Consider `O=C(c1ccc2c(c1)[nH]c(=O)n2C1CCCC1)N1CC(O)C1`, for which the cytotoxicity at 10 µM is -53.5%.

On to `CN(Cc1ccccc1F)C(=O)c1ccoc1`, for which the cytotoxicity at 10 µM is 11.3%.

On to `COc1ccc(CNC(C)c2cccc(Cl)c2)c(OC)c1OC` (stereo not given), for which the cytotoxicity at 10 µM amounted to 14%.

Regarding `COCC1c2nnn(C)c2CCN1C(=O)c1ccc(OC)c(F)c1` (stereo not given), the cytotoxicity at 10 µM is -105%.

Regarding `CCOCC1CN(CC2CCC2)Cc2nnn(CC3CC3)c21` (stereo not given), the cytotoxicity at 10 µM stood at 12.7%.

Take `Cn1cccc1C(=O)N1C[C@H](OCC2CCOCC2)[C@H]2COC[C@H]21`: the cytotoxicity at 10 µM was -109%.

`Cc1ncoc1C(=O)N1C[C@H]2CCC[C@@]2(COCC2CCOCC2)C1`: the cytotoxicity at 10 µM turned out to be 0.23%.

For the compound `CN(C)C(C(=O)N1CCN(CCn2cccc2)CC1)c1cccc(F)c1` (stereo not given), the cytotoxicity at 10 µM is -22.8%.

For `O=C(NCCCOc1cccnc1)c1cn(CCc2ccccc2)nn1`, the cytotoxicity at 10 µM is -0.977%.

As to `OCCN1CCN(Cc2cnc3c(-c4ccccc4)cnn3c2)CC1`, the cytotoxicity at 10 µM is -2.72%.

As for `CCc1ccc(CN(C)C(=O)C(c2ccccc2F)N(C)C)nc1` (stereo not given), the cytotoxicity at 10 µM is 4.03%.

Turning to `COc1cccc2c1OCC(C(=O)N1Cc3ccccc3C1)C2` (stereo not given), the cytotoxicity at 10 µM stood at 3.16%.

For `O=C(NCc1csc2ccc(Cl)cc12)c1cc2n(n1)CCNC2`, the cytotoxicity at 10 µM was -0.699%.

For the compound `CCc1ccccc1CN1CC[C@@]2(O)CCN(S(=O)(=O)N(C)C)C[C@H]2C1`, the cytotoxicity at 10 µM was -2.19%.

Consider `O=S(=O)(NCc1ccccc1)Nc1ccc(-n2ccnc2)cc1`, for which the cytotoxicity at 10 µM was found to be 7.03%.

With `O=C1CC(NCc2ccncc2)CN1CCc1cccc(Cl)c1` (stereo not given), the cytotoxicity at 10 µM was -127%.

For the compound `NCC1CCCCN1Cc1cc(O)c2cccc(F)c2n1` (stereo not given), the cytotoxicity at 10 µM was -18.2%.

Turning to `CN(C)Cc1cc(-c2nccn2CCn2cccn2)ccc1O`, the cytotoxicity at 10 µM was -50.5%.

Take `Cc1nnc(NC(=O)N2CCCCC2CCO)s1` (stereo not given): the cytotoxicity at 10 µM is -43.2%.

Take `CN(C)C(=O)N1CCCC(C(=O)N(C)Cc2cnc(N)nc2)C1` (stereo not given): the cytotoxicity at 10 µM was -2.81%.

As to `CCOC(=O)c1coc(N2CCN(Cc3ccc(C)cc3)C(=O)C2)n1`, the cytotoxicity at 10 µM was -0.0261%.

With `CN(Cc1cccnc1)CC1(O)CCCN(CC(C)(C)C)C1=O` (stereo not given), the cytotoxicity at 10 µM was 3.09%.

As to `Cc1ccoc1C(=O)N1CCNCC1C(=O)NCc1ccncc1` (stereo not given), the cytotoxicity at 10 µM was 6.03%.

On to `CCCn1ncc(C2CC(=O)NCc3nc4sc(C)cn4c32)c1C` (stereo not given), for which the cytotoxicity at 10 µM was -10.8%.

As for `Cc1c(C(C)NC(=O)Nc2ccc(F)cc2F)cnn1C` (stereo not given), the cytotoxicity at 10 µM is -46.2%.

For the compound `Cc1ccnn1CCC(=O)N1CCOC(CCc2ccccc2)C1` (stereo not given), the cytotoxicity at 10 µM was -51.1%.

`O=C1NCC2(CCCN(Cc3ccccc3OCCO)C2)O1` (stereo not given): the cytotoxicity at 10 µM was -39.2%.

In the case of `O=C(CCc1nc(Cl)n[nH]1)NC1CCCN(CC2CCCCC2)C1` (stereo not given), the cytotoxicity at 10 µM is -11.4%.

In the case of `O=C1NC[C@@]2(C(=O)O)CN(Cc3cccc(C(F)(F)F)c3)C[C@@H]12`, the cytotoxicity at 10 µM was -8.58%.

Regarding `CCN(C)Cc1cnc(S(=O)(=O)CC)n1CCOC`, the cytotoxicity at 10 µM was determined as 4.38%.

In the case of `Cc1cc(C)n(CC2CN(CC(=O)Nc3ccncc3)CCO2)n1` (stereo not given), the cytotoxicity at 10 µM is -3.18%.

For `Cc1cnn(C2CCCN(C(=O)c3ccc(C(N)=O)cn3)C2)c1` (stereo not given), the cytotoxicity at 10 µM is -7.35%.

Turning to `Cc1cc(CN2CCN(C(=O)NCc3c(C)noc3C)CC2)on1`, the cytotoxicity at 10 µM was found to be 0.386%.

Take `CC(C)(C)NC(=O)NC(=O)CN1C=Nc2ccccc2S1(=O)=O`: the cytotoxicity at 10 µM is -8.68%.

As to `CN(Cc1cccc(C#N)c1)Cc1nc2c(cnn2C)c(=O)[nH]1`, the cytotoxicity at 10 µM is -8.7%.

`CC(C)(C)c1nc(CN2CCOC(Cn3cncn3)C2)cs1` (stereo not given): the cytotoxicity at 10 µM is -7.2%.

In the case of `CN(C)C(=O)CCS(=O)(=O)Cc1cc(Cl)c2c(c1)OCO2`, the cytotoxicity at 10 µM was -5.09%.

Consider `CCc1c(C(=O)N2CCCN(C(C)=O)CC2)cnn1C(C)(C)C`, for which the cytotoxicity at 10 µM was -3.93%.

In the case of `Cn1ccnc1CN1CCN(CCOc2ccccc2C#N)CC1`, the cytotoxicity at 10 µM was -14.9%.

On to `COc1cccc(CN2CCN(C(=O)CN3CCOCC3)CC2)n1`, for which the cytotoxicity at 10 µM is -5.7%.

As to `CCC(C)(C)NC(=O)C1CC(=O)N(CC2CC2)C1` (stereo not given), the cytotoxicity at 10 µM was -4.72%.

Turning to `COc1cccc(C(=O)NS(=O)(=O)c2cccc(C#N)c2)c1OC`, the cytotoxicity at 10 µM is -8.06%.

Regarding `Cc1cc(C)n(CC2CCCN2C(=O)c2ccc(C(N)=O)cn2)n1` (stereo not given), the cytotoxicity at 10 µM is -3.87%.

Turning to `Cc1cnc(CN(C)C2CCN(CCn3cc(C#N)cn3)C2)o1` (stereo not given), the cytotoxicity at 10 µM was -5.45%.

With `Cc1nn(C)c(C)c1C1CCCN1CC(=O)Nc1ccncc1` (stereo not given), the cytotoxicity at 10 µM is -5.53%.

Take `Cc1ccn(-c2cccc(C(=O)N3CCCC(n4ccnc4C)C3)c2)n1` (stereo not given): the cytotoxicity at 10 µM is -14.2%.

Consider `CCC(O)CN1CCN(C(=O)Cc2cc(Cl)ccc2OC)CC1` (stereo not given), for which the cytotoxicity at 10 µM is -10.4%.

As for `Cc1nc(C)n(CC2CCCN2Cc2ccn(-c3ccccc3)n2)n1` (stereo not given), the cytotoxicity at 10 µM is -5.01%.

Turning to `O=C(CCN1CCOC(Cn2cccn2)C1)NC1CCCC1` (stereo not given), the cytotoxicity at 10 µM is 4.98%.

As to `Cc1nc(C(=O)N2CCC(Nc3cccnn3)CC2)cs1`, the cytotoxicity at 10 µM was 6.74%.

For `COc1ccc(CC(=O)N2CCC[C@@H](N)[C@@H]2c2ccccc2F)cc1`, the cytotoxicity at 10 µM came to 2.49%.

Regarding `O=C(Nc1nc2c(s1)CNCC2)NC1CCCC1`, the cytotoxicity at 10 µM is -2.37%.

In the case of `COc1ccc(CN2CCn3c(CO)nnc3C2)cc1CN1CCCC1`, the cytotoxicity at 10 µM is -24.5%.

As for `CNCC1CCC(c2cc(CN(C)S(=O)(=O)N(C)C)n(C)n2)CC1` (stereo not given), the cytotoxicity at 10 µM was -1.33%.

For the compound `c1cnc(N2CCCC3(CCN(c4ncccn4)C3)C2)nc1` (stereo not given), the cytotoxicity at 10 µM is -151%.

In the case of `O=C(NC1CC1)[C@H]1C[C@@H]2CCN(CCc3ccccc3)C[C@H]2O1`, the cytotoxicity at 10 µM came out at 6.46%.

Take `c1cc(CNCc2ccnc(N3CCCC3)c2)c2c(c1)OCCO2`: the cytotoxicity at 10 µM came to 3.64%.

On to `CNC(=O)c1cc2c(nc1N(C)C)CCN(S(=O)(=O)N(C)C)CC2`, for which the cytotoxicity at 10 µM is -138%.

With `Cc1cccc(N2CCOCC3(C2)CN(c2cnn(C)c2)C(=O)CO3)n1` (stereo not given), the cytotoxicity at 10 µM was -0.136%.

As for `c1cncc(COCC2CC[C@H]3[C@H]2OCCN3Cc2ccoc2)c1` (stereo not given in full), the cytotoxicity at 10 µM amounted to 1.2%.

As for `CC(C)N1[C@H](CN(C)C)C[C@@H]2CN(c3ncc(F)cn3)CC[C@@H]21`, the cytotoxicity at 10 µM is 11.7%.

As for `CC(C)N(C)Cc1cncc2c1CCN(CC1CC1)C2`, the cytotoxicity at 10 µM was -102%.

With `O=C1OCCN1CC(=O)N1C[C@@H]2CC[C@H]1CN(C(=O)c1ccccn1)C2`, the cytotoxicity at 10 µM came out at 13.5%.

As for `O=C(Cc1cccs1)N1C[C@H]2CC[C@@H](C1)N(Cc1ccccn1)C2=O`, the cytotoxicity at 10 µM turned out to be 1.07%.
